Data from ChEMBL document CHEMBL4251719, “Drimane Sesquiterpenoids Noncompetitively Inhibit Human α4β2 Nicotinic Acetylcholine Receptors with Higher Potency Compared to Human α3β4 and α7 Subtypes” (J Nat Prod, 2018).
Calls of active or inactive are those of the source. The rule behind the calls is not given here.

Columns and labels:
Format in all cases: cell-based
[1] = biological target: T1, Neuronal acetylcholine receptor; alpha4/beta2 (Homo sapiens, UniProt P17787+P43681); test: Agonist activity at human alpha4beta2 nAChR expressed in HEK293 cells assessed as increase in calcium influx at 100 uM measured for 78 secs by Fluo-4-AM dye based FLIPR assay
Procedure, shortened: (§1)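 Cells seeded 5 × 10^4/well 72 h before, 37 °C, 5% CO2; medium switched to HBSS (pH 7.4)/1% FBS 16–24 h before assay. Loaded 1 h at 37 °C with Fluo-4 plus 2.5 mM probenecid. Compound added alone on FLIPR, fluorescence (ex 488/em 510 nm) recorded 78 s; response normalized to maximal (±)-epibatidine response.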

[2] = biological target: T2, Neuronal acetylcholine receptor subunit alpha-7 (Homo sapiens, UniProt P36544); test: Antagonist activity at human alpha7 nAChR expressed in HEK293 cells assessed as inhibition of (+/-)-epibatidine-induced calcium influx preincubated for 5 mins followed by (+/-)-epibatidine addition measured for 78 secs by Fluo-4-AM dye based FLIPR assay; conditions: in the assay text read “GH3” for “HEK293”
Procedure, shortened: (§2)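 Fluo-4-loaded cells (1 h, 37 °C, 2.5 mM probenecid) washed twice in HBSS/1% FBS, then preincubated 5 min with test ligand at various concentrations. 0.1 μM (±)-epibatidine added on FLIPR after 5-reading baseline; fluorescence (ex 488/em 510 nm) recorded 78 s. Response normalized to maximal epibatidine response; IC50 and nH from nonlinear least-squares curve fits; SD, n = 3.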

[3] = biological target: T3, Neuronal acetylcholine receptor; alpha3/beta4 (Homo sapiens, UniProt P30926+P32297); test: Agonist activity at human alpha3beta4 nAChR expressed in HEK293 cells assessed as increase in calcium influx at 100 uM measured for 78 secs by Fluo-4-AM dye based FLIPR assay; procedure, shortened: as §1
[4] = biological target: T2, Neuronal acetylcholine receptor subunit alpha-7; test: Agonist activity at human alpha7 nAChR expressed in rat GH3 cells assessed as increase in calcium influx at 100 uM measured for 78 secs by Fluo-4-AM dye based FLIPR assay; procedure, shortened: as §1
[5] = biological target: T3, Neuronal acetylcholine receptor; alpha3/beta4; test: Antagonist activity at human alpha3beta4 nAChR expressed in HEK293 cells assessed as inhibition of (+/-)-epibatidine-induced calcium influx preincubated for 5 mins followed by (+/-)-epibatidine addition measured for 78 secs by Fluo-4-AM dye based FLIPR assay; procedure, shortened: as §2
[6] = biological target: T1, Neuronal acetylcholine receptor; alpha4/beta2; test: Antagonist activity at human alpha4beta2 nAChR expressed in HEK293 cells assessed as inhibition of (+/-)-epibatidine-induced calcium influx preincubated for 5 mins followed by (+/-)-epibatidine addition measured for 78 secs by Fluo-4-AM dye based FLIPR assay; procedure, shortened: as §2
[7] = biological target: T1, Neuronal acetylcholine receptor; alpha4/beta2; test: Antagonist activity at human alpha4beta2 nAChR expressed in HEK293 cells assessed as inhibition of (+/-)-epibatidine-induced calcium influx up to 100 uM preincubated for 5 mins followed by (+/-)-epibatidine addition measured for 78 secs by Fluo-4-AM dye based FLIPR assay; procedure, shortened: as §2
[8] = biological target: T1, Neuronal acetylcholine receptor; alpha4/beta2; test: Antagonist activity at human alpha4beta2 nAChR expressed in HEK293 cells assessed as inhibition of (+/-)-epibatidine-induced calcium influx at 1 uM preincubated for 5 mins followed by (+/-)-epibatidine addition measured for 78 secs by Fluo-4-AM dye based FLIPR assay; procedure, shortened: as §2
[9] = biological target: T1, Neuronal acetylcholine receptor; alpha4/beta2; test: Non-competitive inhibition of human alpha4beta2 nAChR expressed in HEK293 cells assessed as inhibition of (+/-)-epibatidine-induced calcium influx preincubated for 5 mins followed by (+/-)-epibatidine addition measured for 78 secs by Fluo-4-AM dye based FLIPR assay
Procedure, shortened: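 (±)-Epibatidine concentration–response curves measured on hα4β2 HEK293 cells without drimane or after 5 min preincubation with 0.3, 1.0 and 3.0 μM; Fluo-4 Ca2+ fluorescence on FLIPR, 78 s recording; n = 3.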

[10] = biological target: T1, Neuronal acetylcholine receptor; alpha4/beta2; test: Antagonist activity at human alpha4beta2 nAChR expressed in HEK293 cells assessed as inhibition of (+/-)-epibatidine-induced calcium influx at 10 to 100 uM preincubated for 5 mins followed by (+/-)-epibatidine addition measured for 78 secs by Fluo-4-AM dye based FLIPR assay relative to control; procedure, shortened: as §2

T1 sequence (P17787 whole entry): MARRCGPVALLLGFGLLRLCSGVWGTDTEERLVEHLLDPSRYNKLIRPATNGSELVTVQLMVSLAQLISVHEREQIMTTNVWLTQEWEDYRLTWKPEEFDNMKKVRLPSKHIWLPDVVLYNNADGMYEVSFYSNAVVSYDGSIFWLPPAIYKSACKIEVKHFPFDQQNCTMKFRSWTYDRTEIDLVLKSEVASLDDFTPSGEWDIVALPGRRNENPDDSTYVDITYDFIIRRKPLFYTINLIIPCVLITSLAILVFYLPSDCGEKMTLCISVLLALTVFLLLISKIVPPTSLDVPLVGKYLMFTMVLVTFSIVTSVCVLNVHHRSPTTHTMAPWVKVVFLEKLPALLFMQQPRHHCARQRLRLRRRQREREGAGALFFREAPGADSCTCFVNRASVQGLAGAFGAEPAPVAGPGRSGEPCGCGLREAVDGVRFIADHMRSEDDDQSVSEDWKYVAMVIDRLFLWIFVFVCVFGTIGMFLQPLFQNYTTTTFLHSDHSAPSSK
T1 sequence (P43681 whole entry): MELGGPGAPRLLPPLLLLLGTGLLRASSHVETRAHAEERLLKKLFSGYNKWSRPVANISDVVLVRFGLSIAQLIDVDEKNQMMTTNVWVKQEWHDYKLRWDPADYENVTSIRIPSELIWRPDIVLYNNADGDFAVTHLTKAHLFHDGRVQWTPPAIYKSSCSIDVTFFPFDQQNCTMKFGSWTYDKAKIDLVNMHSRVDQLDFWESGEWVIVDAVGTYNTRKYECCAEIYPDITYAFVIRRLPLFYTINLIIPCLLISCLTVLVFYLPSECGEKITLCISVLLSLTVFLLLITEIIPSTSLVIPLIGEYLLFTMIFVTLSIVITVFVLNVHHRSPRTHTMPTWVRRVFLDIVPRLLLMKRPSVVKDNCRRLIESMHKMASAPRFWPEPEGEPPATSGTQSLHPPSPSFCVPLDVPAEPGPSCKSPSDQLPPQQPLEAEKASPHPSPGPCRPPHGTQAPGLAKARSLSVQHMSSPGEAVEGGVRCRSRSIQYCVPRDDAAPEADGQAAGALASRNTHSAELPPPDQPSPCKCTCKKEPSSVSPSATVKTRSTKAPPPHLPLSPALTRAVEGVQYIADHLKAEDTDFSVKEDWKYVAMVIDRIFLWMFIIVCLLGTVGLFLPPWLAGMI
T2 sequence (P36544 whole entry): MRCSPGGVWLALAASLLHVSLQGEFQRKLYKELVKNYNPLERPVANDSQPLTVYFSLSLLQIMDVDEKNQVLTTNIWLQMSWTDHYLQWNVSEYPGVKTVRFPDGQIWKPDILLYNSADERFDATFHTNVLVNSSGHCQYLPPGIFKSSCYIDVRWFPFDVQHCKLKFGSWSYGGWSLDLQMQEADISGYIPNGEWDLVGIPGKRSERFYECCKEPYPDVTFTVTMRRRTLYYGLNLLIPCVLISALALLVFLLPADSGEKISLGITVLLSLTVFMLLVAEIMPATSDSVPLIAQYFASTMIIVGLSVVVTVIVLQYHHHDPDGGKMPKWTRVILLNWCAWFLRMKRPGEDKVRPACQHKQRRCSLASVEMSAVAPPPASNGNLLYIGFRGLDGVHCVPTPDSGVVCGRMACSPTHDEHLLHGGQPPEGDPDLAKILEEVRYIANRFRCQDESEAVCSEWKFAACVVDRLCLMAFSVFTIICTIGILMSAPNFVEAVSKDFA
T3 sequence (P30926 whole entry): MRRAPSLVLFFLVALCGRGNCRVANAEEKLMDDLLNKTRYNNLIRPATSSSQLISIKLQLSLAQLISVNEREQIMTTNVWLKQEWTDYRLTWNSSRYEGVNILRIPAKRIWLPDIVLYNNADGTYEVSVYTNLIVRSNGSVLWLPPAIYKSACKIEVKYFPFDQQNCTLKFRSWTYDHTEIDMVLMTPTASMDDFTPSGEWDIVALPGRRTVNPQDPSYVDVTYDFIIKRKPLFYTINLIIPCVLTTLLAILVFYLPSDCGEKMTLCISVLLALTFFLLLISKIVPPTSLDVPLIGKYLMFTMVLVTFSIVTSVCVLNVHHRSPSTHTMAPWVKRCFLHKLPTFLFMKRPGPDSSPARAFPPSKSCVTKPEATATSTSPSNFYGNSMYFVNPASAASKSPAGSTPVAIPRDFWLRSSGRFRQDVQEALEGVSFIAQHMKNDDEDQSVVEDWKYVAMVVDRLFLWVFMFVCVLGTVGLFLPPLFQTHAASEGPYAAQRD
T3 sequence (P32297 whole entry): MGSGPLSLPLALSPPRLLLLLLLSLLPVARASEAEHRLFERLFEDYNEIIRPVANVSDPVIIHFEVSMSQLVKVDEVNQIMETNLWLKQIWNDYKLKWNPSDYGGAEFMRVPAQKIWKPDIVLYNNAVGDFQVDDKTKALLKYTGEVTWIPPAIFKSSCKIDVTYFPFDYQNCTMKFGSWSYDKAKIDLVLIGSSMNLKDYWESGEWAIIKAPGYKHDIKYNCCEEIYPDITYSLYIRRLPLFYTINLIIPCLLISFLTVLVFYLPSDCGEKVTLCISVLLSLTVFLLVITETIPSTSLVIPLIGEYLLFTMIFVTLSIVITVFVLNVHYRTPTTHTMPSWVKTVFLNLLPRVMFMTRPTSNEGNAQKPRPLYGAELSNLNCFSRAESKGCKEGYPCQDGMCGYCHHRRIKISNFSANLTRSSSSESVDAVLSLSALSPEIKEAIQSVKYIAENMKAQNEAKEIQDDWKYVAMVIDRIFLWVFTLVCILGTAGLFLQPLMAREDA

| Compound | Activity [1] | IC50 [2] | Activity [3] | Activity [4] | IC50 [5] | IC50 ([6]; hek293) | inhibition [7] | IC50 ([6]; read-out: IC50) | inhibition [8] | inhibition [9] | inhibition [10] |
| --- | --- | --- | --- | --- | --- | --- | --- | --- | --- | --- | --- |
| CC1(C)CCC[C@]2(C)[C@@H]3C(=CC[C@@H]12)C(=O)O[C@H]3O [DENDOCARBIN A] | inactive | > 100 µM | inactive | inactive | > 100 µM | Not Active | inactive | – | – | – | – |
| CC1(C)CCC[C@]2(C)[C@H]3COC(=O)C3=CC[C@@H]12 [CINNAMOLIDE] | inactive | 4.64 µM | inactive | inactive | 2.62 µM | – | – | 1.57 µM | Active | – | – |
| CC1(C)CCC[C@]2(C)[C@@H](C=O)C(C=O)=CC[C@@H]12 [POLYGODIAL] | inactive | > 100 µM | inactive | inactive | 48.2 µM | – | – | 62.5 µM | Active | – | – |
| Clc1ccc(C2C[C@@H]3CCC2N3)cn1 (stereo partly drawn) | inactive | – | inactive | inactive | – | – | – | – | Active | – | – |
| CC1(C)CCC[C@]2(C)[C@H]3C(=O)OCC3=CC[C@@H]12 [DRIMENIN] | inactive | 13.8 µM | inactive | inactive | 1.78 µM | – | – | 0.97 µM | – | Active | 100% |
